GASC1 inh: KDM4C (human) demethylase inhibition | 0.15% of 96,000 active | Q9H3R0 | AID 720574 | inhibition, % at 12.5 µM | GST-KDM4C 2-372, H3K9me3 peptide, LANCE TR-FRET;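 active means mean replicate inhibition above about 25%, with at least 55% of replicates also reaching it, limit read from the data, passing the limit was not always enough; inconclusive means only one of those two conditions met; inactive means neither condition met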
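reagent = H3K9me3 peptide substrate, Fe(II), 2-oxoglutarate | system = GST-tagged GASC-1 (JMJD2C) catalytic fragment, aa 2-372 | amount = enzyme final amount 10 nM | read-out = Fall in 671/618 emission ratio as inhibition | medium = HEPES buffer, pH 7.5, plus ascorbate | schedule = 30 min reaction, 60 min detection, RT | measured by = LANCE TR-FRET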
T cruzi growth-1: blocks T. cruzi growth in NIH3T3 culture; T. cruzi beta-gal in NIH3T3, GalScreen luminescence, 90 h; inhibition, % at 8.34 µM; 5.9% of 77,000 active;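 active means mean inhibition above about 93%, with at least 55% of replicates each passing it, limit read from the data, passing the limit was not always enough; inconclusive means only one of those two conditions holds; inactive means neither condition holds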
IDH1 mut inh: blocks human IDH1 R132H reductase activity; diaphorase/resazurin fluorescence, 60 min; inhibition, % at 10 µM; 0.18% of 70,000 active; in the data active means inhibition above about 34%; inconclusive means no clear call, values can overlap the other calls; inactive means below about 11%
Target sequence (O75874 whole entry R132H): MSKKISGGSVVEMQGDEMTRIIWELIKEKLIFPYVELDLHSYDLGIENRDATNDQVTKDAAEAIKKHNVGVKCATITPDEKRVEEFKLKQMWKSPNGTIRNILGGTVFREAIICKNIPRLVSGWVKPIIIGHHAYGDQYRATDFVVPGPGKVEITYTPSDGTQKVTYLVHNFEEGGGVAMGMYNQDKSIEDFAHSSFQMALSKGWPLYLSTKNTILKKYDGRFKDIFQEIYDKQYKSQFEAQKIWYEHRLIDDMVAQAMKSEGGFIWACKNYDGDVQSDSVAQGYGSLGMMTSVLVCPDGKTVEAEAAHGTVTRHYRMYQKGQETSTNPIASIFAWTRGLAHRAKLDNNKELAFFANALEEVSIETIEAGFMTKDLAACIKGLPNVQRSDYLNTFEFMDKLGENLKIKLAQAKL
Pf Dd2 inh: inhibitors of Plasmodium falciparum Dd2 growth; activity change, % at 10 µM; 2.3% of 94,000 active; AID 1159554; P. falciparum Dd2 growth, SYBR Green, 72 h; active compounds read low; in the data active means activity change below about -80%; inconclusive means no clear call, values can overlap the other calls
T cruzi growth-2: blocks T. cruzi growth in NIH3T3 host cells; shares compounds with T cruzi growth-1; T. cruzi beta-gal in NIH3T3, GalScreen luminescence, 90 h; inhibition, % at 8.35 µM; 72% of 5,600 active;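 active means mean replicate inhibition above about 95% and at least 55% of replicates individually reaching it, limit read from the data; inconclusive means only one of the two criteria is met; inactive means neither criterion is met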
T cruzi growth-3: blocks T. cruzi growth in NIH3T3 host cells. AID 651740. 21% of 5,600 active. inhibition, % at 2.09 µM. T. cruzi beta-gal in NIH3T3, GalScreen luminescence, 90 h. shares compounds with T cruzi growth-1;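 active means mean inhibition above about 95%, with at least 55% of replicates also reaching it, limit read from the data; inconclusive means meets just one of the two conditions; inactive means meets neither condition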
NIH3T3 tox: cytotoxicity in mouse NIH/3T3 fibroblasts; 14% of 5,600 active; AID 651742; NIH/3T3 viability, CellTiter-Glo ATP luminescence, 90 h; cytotoxicity (signal decrease), % at 8.35 µM; shares compounds with T cruzi growth-1;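 active means mean signal decrease across replicates above about 35% based on untreated-well scatter, with enough replicates individually passing, limit read from the data; inconclusive means no rule stated though some were filed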
3T3 cytotox 2: NIH/3T3 (mouse) viability loss; inhibition, % at 24.9 µM; 56% of 5,600 active; AID 651744; NIH/3T3 viability, CellTiter-Glo ATP luminescence, 90 h; shares compounds with T cruzi growth-1;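 active means mean loss of cell viability signal at or above a set limit, and enough replicates individually reaching it; inconclusive means meets only the mean limit or only the replicate share; inactive means meets neither condition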
A number is an active result; – = inactive; ? = inconclusive; · = not tested or not shown. The list is not random: actives were taken first. Their share in the collection is about 5.8%.

SMILES	GASC1 inh	T cruzi growth-1	IDH1 mut inh	Pf Dd2 inh	T cruzi growth-2	T cruzi growth-3	NIH3T3 tox	3T3 cytotox 2
CO[C@H]1CN(C)C(=O)c2cc(NC(=O)c3cc(C)on3)ccc2OC[C@H](C)NC[C@@H]1C	–	–	–	–	·	·	·	·
C[C@H]1CN([C@@H](C)CO)C(=O)Cc2cc(N(C)C)ccc2O[C@@H]1CN(C)Cc1ccc(Cl)c(Cl)c1	–	128	–	–	116	–	–	101
COc1cccc(NC(=O)N(C)C[C@@H]2Oc3ncc(/C=C/c4ccccc4)cc3C(=O)N([C@@H](C)CO)C[C@@H]2C)c1	–	·	·	–	·	·	·	·
C[C@@H]1CN([C@H](C)CO)C(=O)c2cc(C#Cc3cccc(F)c3)cnc2O[C@H]1CN(C)C(=O)C1CCCCC1	–	100.9	–	–	109.9	–	–	103.3
C[C@H](CO)N1C[C@H](C)[C@@H](CN(C)CC2CCCCC2)Oc2ccc(NC(=O)Nc3ccc4c(c3)OCO4)cc2CC1=O	–	–	·	–	·	·	·	·
C[C@H](CO)N1C[C@H](C)[C@@H](CN(C)Cc2ccncc2)Oc2cc(-c3ccncc3)ccc2S1(=O)=O	–	–	·	–	·	·	·	·
COc1ccc(C#Cc2ccc([C@H]3[C@@H](CO)N4CCCCN(S(=O)(=O)c5ccccc5)C[C@H]34)cc2)cc1	–	101.4	·	–	97.9	–	–	104.5
CO[C@@H]1CN(C)C(=O)c2cc(NC(=O)Nc3ccccc3Cl)ccc2OC[C@H](C)NC[C@H]1C	–	–	–	–	·	·	·	·
O=C(CN1CCOCC1)N1CCCCN2[C@H](CO)[C@H](c3ccc(C#Cc4ccccc4F)cc3)[C@H]2C1	–	118.4	·	–	–	–	–	95.3
O=C(Cc1ccncc1)N1CC(=O)N2[C@H](CO)[C@H](c3ccc(Br)cc3)[C@@H]2C1	–	·	·	–	·	·	·	·
COc1ccc2c3c([nH]c2c1)[C@H](CO)NCC31CCN(S(=O)(=O)c2ccccc2)CC1	–	·	·	–	·	·	·	·
CO[C@H]1CN(C)C(=O)c2cc(NC(=O)C3CCOCC3)ccc2OC[C@H](C)N(Cc2cccnc2)C[C@H]1C	–	–	–	–	·	·	·	·
Cc1cc(Cl)c(S(=O)(=O)Nc2cccc(Br)c2)cc1OCC(N)=O	·	·	–	·	·	·	·	·
O=C(NCC[C@H]1CC[C@H](NS(=O)(=O)c2cccc(F)c2)[C@H](CO)O1)C1CCCC1	–	·	–	–	·	·	·	·
O=C(C[C@@H]1C[C@H]2c3cc(NS(=O)(=O)c4ccc(F)cc4)ccc3O[C@H]2[C@@H](CO)O1)NC1CCCCC1	–	–	–	–	·	·	·	·
C[C@@H]1CCCCO[C@H](CN(C)Cc2ccc(C(F)(F)F)cc2)[C@H](C)CN([C@@H](C)CO)C(=O)c2cc(NC(=O)C3CCCCC3)ccc2O1	–	117	–	–	102	110	57	73
COC(=O)c1ccccc1NC(=O)CN(C)S(=O)(=O)c1ccccc1	·	·	–	·	·	·	·	·
COc1ccc(S(=O)(=O)Nc2ccc3c(c2)C(=O)N([C@H](C)CO)C[C@H](C)[C@@H](CN(C)C(=O)Nc2ccc(C(F)(F)F)cc2)OCCCC[C@H](C)O3)cc1	·	101	·	–	109	116	–	–
O=S(=O)(c1ccccc1F)N1CCCCN2[C@H](CO)[C@@H](c3ccc(-c4ccncc4)cc3)[C@H]2C1	–	–	·	–	·	·	·	·
C[C@@H]1CCCCO[C@H](CN(C)S(=O)(=O)c2cccs2)[C@H](C)CN([C@H](C)CO)C(=O)c2cc(NC(=O)Nc3ccccc3)ccc2O1	–	108	–	·	107	–	–	–
Cc1cccc(-c2ccc([C@H]3[C@@H](CO)N4CCCCN(S(=O)(=O)c5cccc(C)c5)C[C@H]34)cc2)c1	–	100	·	-85	–	106	50	103
C[C@H](CO)N1C[C@H](C)[C@@H](CN(C)Cc2ccc(-c3ccccc3)cc2)OCc2cnnn2CCCC1=O	–	?	·	–	–	–	–	51
COc1cccc(CN(C)C[C@@H]2OCc3cn(nn3)CCCC(=O)N([C@@H](C)CO)C[C@H]2C)c1	–	–	–	–	·	·	·	·
O=C(C[C@H]1CC[C@@H](NC(=O)C2CCOCC2)[C@@H](CO)O1)NCc1ccncc1	–	·	·	–	·	·	·	·
C[C@H](NC(=O)C[C@H]1CC[C@@H]2[C@H](COC[C@H](O)CN2Cc2ccc(C(F)(F)F)cc2)O1)c1ccccc1	–	–	·	–	·	·	·	·
SMILES	GASC1 inh	T cruzi growth-1	IDH1 mut inh	Pf Dd2 inh	T cruzi growth-2	T cruzi growth-3	NIH3T3 tox	3T3 cytotox 2
O=C(O)CCCCCC(=O)N/N=C/c1cc(O)ccc1Br	·	·	–	·	·	·	·	·
COc1ccc(C(=O)Nc2ccc3c(c2)OC[C@@H](C)NC[C@@H](C)[C@@H](OC)CN(C)C3=O)cc1	–	–	–	–	·	·	·	·
C[C@H](CO)N1C[C@H](C)[C@H](CN(C)S(=O)(=O)c2cccs2)OCCCC[C@H](C)Oc2ccc(NS(=O)(=O)c3ccc(Cl)cc3)cc2C1=O	–	104	–	–	102	–	–	–
C(=C\c1ccc(C2[C@@H]3CN(Cc4ccccn4)C[C@H]2N3)cc1)/c1ccccc1 (stereo partly specified)	–	·	·	–	·	·	·	·
O=C(C[C@H]1CC[C@@H]2[C@H](COC[C@@H](O)CN2C(=O)c2ccncc2)O1)NC1CCC1	–	97	·	–	–	–	–	–
C[C@H]1CCCCO[C@H](CN(C)C(=O)Nc2cccc3ccccc23)[C@@H](C)CN([C@@H](C)CO)C(=O)c2cc(NS(=O)(=O)c3cccs3)ccc2O1	–	102	·	–	–	–	–	–
C[C@@H]1CN([C@H](C)CO)C(=O)c2cc(NC(=O)C3CCCCC3)ccc2O[C@@H](C)CCCCO[C@H]1CN(C)Cc1ccc2c(c1)OCO2	–	–	·	–	·	·	·	·
C[C@H]1CCCCO[C@H](CN(C)Cc2ccc3c(c2)OCO3)[C@@H](C)CN([C@@H](C)CO)C(=O)c2cc(NC(=O)Nc3ccc(F)cc3)ccc2O1	–	109	–	–	102	99	–	104
CCC/C=C/C=C/C1CC(O)C(O)C(O)C1CO (stereo unspecified)	·	·	–	·	·	·	·	·
C[C@H]1CN([C@@H](C)CO)S(=O)(=O)c2ccc(C#CCN(C)C)cc2O[C@@H]1CN(C)Cc1ccccc1	–	108.3	–	–	105.0	–	–	104.6
O=C(Nc1ccc(Cl)cc1)N[C@H]1CC[C@@H](CCn2cc(-c3ccccc3F)nn2)O[C@H]1CO	–	154	–	–	–	–	–	41
